# According to ChEMBL document CHEMBL4257584, “Sterol 14α-Demethylase Structure-Based Optimization of Drug Candidates for Human Infections with the Protozoan Trypanosomatidae” (J Med Chem, 2018):
# Active and inactive are the calls of the source. No cut-off for these calls is given here.
# Experiments:
# Mus musculus [1] = test: Toxicity in Swiss Webster mouse assessed as effect on spleen weight at 200 mg/kg, po administered as single dose measured after 48 hrs; type: organism-based; conditions: in vivo
# Summary of the method: (§1)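 Swiss Webster mice (21–23 g, n=3) get a single oral 200 mg/kg dose, given as in the PK study. They are inspected for toxic and sub-toxic signs per OECD guidelines (behaviour, motility, neurological state, skin, fur), and body weight is tracked 0–48 h. At 48 h, mice are euthanized and organ weights are normalized to body weight. Blood is taken for haematology and plasma biochemistry.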
# Trypanosoma cruzi [2] = test: Antiparasitic activity against GFP-expressing Trypanosoma cruzi Y amastigote formss infected in cardiomyocytes assessed as reduction in rate of parasite multiplication within infected cardiomyocytes measured at 72 hrs post infection by fluorescence microscopy; type: functional, organism-based
# Summary of the method: (§2)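 GFP-expressing trypomastigotes (Tulahuen or Y strain) infect cardiomyocyte monolayers at 10 parasites per cell, in DMEM + 10% FBS. Unbound parasites are washed off. At 24 h of infection, inhibitors at 0.5–25 nM in DMSO/DMEM are added and cultured 48 h. Read-out is at 72 h post-infection as GFP fluorescence (RFU) after PBS wash; microscopy uses paraformaldehyde fixation, DAPI and phalloidin stain. Triplicate.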
# Mus musculus [3] = test: Toxicity in Swiss Webster mouse assessed as effect on skin at 200 mg/kg, po administered as single dose measured after 48 hrs; type: organism-based; conditions: in vivo; summary of the method: as §1
# [4] = Hepatic clearance in CD1 mouse liver microsomes at 1 uM preincubated for 5 mins followed by NADPH addition and measured after 45 mins by LC/MS/MS analysis; type: ADME, microsome
# [5] = biological target: Sterol 14-alpha demethylase (Trypanosoma cruzi (strain CL Brener)) (UniProt Q7Z1V1); test: Inhibition of Trypanosoma cruzi Y CYP51 expressed in Escherichia coli using [3-3H]-eburicol as substrate after 60 mins by LC-MS analysis
# Sequence of Sterol 14-alpha demethylase (Trypanosoma cruzi (strain CL Brener)) (Q7Z1V1 whole entry, looked up): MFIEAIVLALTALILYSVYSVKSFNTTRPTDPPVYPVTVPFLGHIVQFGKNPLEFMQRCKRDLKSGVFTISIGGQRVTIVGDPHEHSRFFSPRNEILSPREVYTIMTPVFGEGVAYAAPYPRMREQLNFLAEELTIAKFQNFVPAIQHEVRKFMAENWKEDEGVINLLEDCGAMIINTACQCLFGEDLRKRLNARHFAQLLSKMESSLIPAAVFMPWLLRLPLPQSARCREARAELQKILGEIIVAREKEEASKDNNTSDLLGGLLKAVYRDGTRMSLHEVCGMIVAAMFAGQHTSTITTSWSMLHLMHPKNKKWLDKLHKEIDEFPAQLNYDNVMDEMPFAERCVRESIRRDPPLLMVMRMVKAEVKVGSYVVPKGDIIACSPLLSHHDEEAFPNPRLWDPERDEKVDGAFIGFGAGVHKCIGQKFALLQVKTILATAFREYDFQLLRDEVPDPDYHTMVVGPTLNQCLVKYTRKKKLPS
# Summary of the method: (§3)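 Reconstituted reaction: 1 μM purified CYP51, 2 μM T. brucei NADPH-P450 reductase, 100 μM dilauroylphosphatidylcholine, isocitrate dehydrogenase/isocitrate regeneration, 50 mM K phosphate pH 7.2, 10% glycerol. [3-3H]sterol substrate at 50 μM final (eburicol for T. cruzi; obtusifoliol for T. brucei and L. infantum) with inhibitor at 1.1 μM final. Preincubate 60 s at 37 °C, start with 100 μM NADPH, run 60 min, EtOAc extraction. Gives % inhibition of 14α-demethylation, triplicate, mean ± SD.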
# Mus musculus [6] = test: Toxicity in Swiss Webster mouse assessed as effect on fur profile at 200 mg/kg, po administered as single dose measured after 48 hrs; type: organism-based; conditions: in vivo; summary of the method: as §1
# [7] = Drug uptake in BALB/c mouse heart at 25 mg/kg, po via gavage measured after 4 hrs post dose by […]; type: ADME, organism-based; conditions: read-out: Drug uptake
# Summary of the method: (§4)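 BALB/c mice get a single oral gavage dose of 25 mg/kg; tissues are collected 4 h post-dose. About 100 mg tissue is diluted 5-fold in PBS and homogenized. Homogenate is extracted as for plasma (ketoconazole internal standard, acetonitrile extraction) and quantified by HPLC-UV at 291 nm, 0.1 μM detection limit, n=2.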
# Mus musculus [8] = test: Toxicity in Swiss Webster mouse assessed as effect on kidney weight at 200 mg/kg, po administered as single dose measured after 48 hrs; type: organism-based; conditions: in vivo; summary of the method: as §1
# [9] = biological target: Sterol 14-alpha demethylase (Trypanosoma cruzi (strain CL Brener), UniProt Q7Z1V1); test: Binding affinity to Trypanosoma cruzi Y CYP51A expressed in Escherichia coli
# Sequence of Sterol 14-alpha demethylase (Q7Z1V1 whole entry): as the sequence (Q7Z1V1 whole entry, looked up) above
# Summary of the method: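 Recombinant CYP51A from Y strain T. cruzi, expressed in E. coli and purified, titrated spectrally at 0.5 μM P450 in 5 cm path cuvettes with ligand over 0.1–1 μM. Type of absorbance change in difference spectra Δ(A430-A411) plotted against ligand concentration. Apparent Kd obtained by fitting to the Morrison quadratic tight-binding equation by nonlinear regression.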
# [10] = Plasma concentration in BALB/c mouse assessed as time until the compound becomes undetectable at 25 mg/kg, po via gavage […]; type: ADME, organism-based; conditions: in vivo
# Summary of the method: (§5)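 Single oral gavage dose of 25 mg/kg in BALB/c mice; blood sampled at 1, 2, 4, 6, 10, 16, 24 h. Plasma is diluted in PBS with ketoconazole internal standard, extracted with 80% acetonitrile, dried and redissolved. Analysed by reversed-phase HPLC with UV at 291/250 nm, 0.1 μM detection limit. Lifetime is time until undetectable.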
# Mus musculus [11] = test: Toxicity in Swiss Webster mouse assessed as effect on neurological conditions at 200 mg/kg, po administered as single dose measured after 48 hrs; type: organism-based; conditions: in vivo; summary of the method: as §1
# [12] = Drug uptake in BALB/c mouse liver at 25 mg/kg, po via gavage measured after 4 hrs post dose by […]; type: ADME, organism-based; conditions: read-out: Drug uptake; summary of the method: as §4
# Mus musculus [13] = test: Toxicity in Swiss Webster mouse assessed as effect on lung weight at 200 mg/kg, po administered as single dose measured after 48 hrs; type: organism-based; conditions: in vivo; summary of the method: as §1
# [14] = biological target: Putative lanosterol 14-alpha-demethylase (Leishmania infantum) (UniProt A2TEF2); test: Inhibition of Leishmania infantum CYP51 expressed in Escherichia coli using [3-3H]-obtusifoliol as substrate after 60 mins by LC-MS analysis; summary of the method: as §3
# Sequence of Putative lanosterol 14-alpha-demethylase (Leishmania infantum) (A2TEF2 1-480): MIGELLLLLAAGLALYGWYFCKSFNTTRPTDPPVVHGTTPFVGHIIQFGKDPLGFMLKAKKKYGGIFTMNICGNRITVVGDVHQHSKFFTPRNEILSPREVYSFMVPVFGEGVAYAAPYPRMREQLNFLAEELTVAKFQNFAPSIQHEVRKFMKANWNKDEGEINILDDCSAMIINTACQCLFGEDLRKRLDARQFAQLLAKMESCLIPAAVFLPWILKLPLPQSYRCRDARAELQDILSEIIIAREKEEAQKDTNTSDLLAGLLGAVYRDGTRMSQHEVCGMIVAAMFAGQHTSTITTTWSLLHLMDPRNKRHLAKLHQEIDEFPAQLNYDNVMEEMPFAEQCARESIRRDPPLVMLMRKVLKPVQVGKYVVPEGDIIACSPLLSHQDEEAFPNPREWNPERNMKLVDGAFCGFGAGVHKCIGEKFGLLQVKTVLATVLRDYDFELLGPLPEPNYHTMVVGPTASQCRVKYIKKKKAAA
# Mus musculus [15] = test: Toxicity in Swiss Webster mouse assessed as effect on body weight at 200 mg/kg, po administered as single dose measured after 48 hrs; type: organism-based; conditions: in vivo; summary of the method: as §1
# [16] = Drug uptake in BALB/c mouse spleen at 25 mg/kg, po via gavage measured after 4 hrs post dose by […]; type: ADME, organism-based; conditions: read-out: Drug uptake; summary of the method: as §4
# Trypanosoma cruzi [17] = test: Antiparasitic activity against GFP-expressing Trypanosoma cruzi Tulahuen amastigote formss infected in cardiomyocytes assessed as reduction in rate of parasite multiplication within infected cardiomyocytes measured at 72 hrs post infection by fluorescence microscopy; type: functional, organism-based; summary of the method: as §2
# Mus musculus [18] = test: Toxicity in Swiss Webster mouse assessed as effect on animal behavior at 200 mg/kg, po administered as single dose measured after 48 hrs; type: organism-based; conditions: in vivo; summary of the method: as §1
# Mus musculus [19] = test: Toxicity in Swiss Webster mouse assessed as effect on liver weight at 200 mg/kg, po administered as single dose measured after 48 hrs; type: organism-based; conditions: in vivo; summary of the method: as §1
# [20] = Drug uptake in BALB/c mouse blood at 25 mg/kg, po via gavage measured after 4 hrs post dose by […]; type: ADME, organism-based; conditions: read-out: Drug uptake; summary of the method: as §4
# [21] = Maximum plasma concentration in BALB/c mouse at 25 mg/kg, po via gavage by […]; type: ADME, organism-based; set-up: dose 25 mg/kg, route oral; summary of the method: as §5
# [22] = Drug uptake in BALB/c mouse lungs at 25 mg/kg, po via gavage measured after 4 hrs post dose by […]; type: ADME, organism-based, Lung; conditions: read-out: Drug uptake; summary of the method: as §4
# [23] = Drug uptake in BALB/c mouse brain at 25 mg/kg, po via gavage measured after 4 hrs post dose by […]; type: ADME, organism-based; conditions: read-out: Drug uptake; summary of the method: as §4
# Mus musculus [24] = test: Toxicity in Swiss Webster mouse assessed as effect on heart weight at 200 mg/kg, po administered as single dose measured after 48 hrs; type: organism-based; conditions: in vivo; summary of the method: as §1
# [25] = biological target: Putative lanosterol 14-alpha-demethylase (Leishmania infantum, UniProt A2TEF2); test: Binding affinity to Leishmania infantum CYP51 expressed in Escherichia coli
# Sequence of Putative lanosterol 14-alpha-demethylase (A2TEF2 whole entry): as the sequence (A2TEF2 1-480) above
# Summary of the method: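 Purified E. coli-expressed L. infantum CYP51 at 0.5 μM is titrated with ligand at 0.1–1 μM in 5 cm path cuvettes. Difference-spectrum absorbance change Δ(A430−A411) is plotted against ligand concentration. Apparent Kd comes from a Morrison (quadratic) tight-binding fit by nonlinear regression.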
# Mus musculus [26] = test: Toxicity in Swiss Webster mouse assessed as effect on biochemical plasma parameters at 200 mg/kg, po administered as single dose measured after 48 hrs; type: organism-based; conditions: in vivo; summary of the method: as §1
# Mus musculus [27] = test: Toxicity in Swiss Webster mouse at 200 mg/kg, po administered as single dose measured after 48 hrs measured at 48 hrs post dose; type: organism-based; conditions: in vivo; summary of the method: as §1
# Mus musculus [28] = test: Toxicity in Swiss Webster mouse assessed as effect on motility at 200 mg/kg, po administered as single dose measured after 48 hrs; type: organism-based; conditions: in vivo; summary of the method: as §1
# [29] = Intrinsic clearance in CD1 mouse liver microsomes at 1 uM preincubated for 5 mins followed by NADPH addition and measured after 45 mins by LC/MS/MS analysis; type: ADME, microsome; conditions: read-out: CLH
# Mus musculus [30] = test: Toxicity in Swiss Webster mouse assessed as alteration in body to organ ratio at 200 mg/kg, po administered as single dose measured after 48 hrs; type: organism-based; conditions: in vivo; summary of the method: as §1
# [31] = biological target: Lanosterol 14-alpha-demethylase (Trypanosoma brucei brucei (strain 927/4 GUTat10.1)) (UniProt Q385E8); test: Inhibition of Trypanosoma brucei […] CYP51 expressed in Escherichia coli using [3-3H]-obtusifoliol as substrate after 60 mins by LC-MS analysis; summary of the method: as §3
# Sequence of Lanosterol 14-alpha-demethylase (Trypanosoma brucei brucei (strain 927/4 GUTat10.1)) (Q385E8 1-481): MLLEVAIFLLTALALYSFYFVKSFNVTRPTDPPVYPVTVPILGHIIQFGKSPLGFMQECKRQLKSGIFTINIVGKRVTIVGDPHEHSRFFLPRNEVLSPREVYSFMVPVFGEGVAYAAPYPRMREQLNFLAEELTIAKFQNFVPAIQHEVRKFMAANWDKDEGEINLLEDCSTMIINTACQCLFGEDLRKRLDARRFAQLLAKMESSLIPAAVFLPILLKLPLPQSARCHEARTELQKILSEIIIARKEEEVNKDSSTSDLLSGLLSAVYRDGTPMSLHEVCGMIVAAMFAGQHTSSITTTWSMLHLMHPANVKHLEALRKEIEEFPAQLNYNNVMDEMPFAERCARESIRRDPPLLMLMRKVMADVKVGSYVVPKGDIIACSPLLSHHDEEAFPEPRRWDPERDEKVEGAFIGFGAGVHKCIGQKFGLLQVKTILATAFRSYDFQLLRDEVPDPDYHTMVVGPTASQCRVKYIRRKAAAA
structure (smiles),measurement,setting,value
O=C(N[C@@H](Cn1ccnc1)c1ccc(Cl)cc1Cl)c1ccc(-c2nnc(-c3ccc(F)c(F)c3)o2)cc1,Activity,Mus musculus [1],Non-Toxic
same,EC50,Trypanosoma cruzi [2],3 nM
same,Activity,Mus musculus [3],Non-Toxic
same,CLhep predicted at 1 µM,[4],34.5 mL/min/kg
same,inhibition,[5],Active
same,Activity,Mus musculus [6],Non-Toxic
same,concentration at 4 h,[7],36 µM
same,Activity,Mus musculus [8],Non-Toxic
same,Kd,[9],4.2 nM
same,Time,[10],16 h
same,Activity,Mus musculus [11],Non-Toxic
same,concentration at 4 h,[12],38 µM
same,Activity,Mus musculus [13],Non-Toxic
same,inhibition,[14],Active
same,Activity,Mus musculus [15],Non-Toxic
same,concentration at 4 h,[16],28 µM
same,EC50,Trypanosoma cruzi [17],1.6 nM
same,Activity,Mus musculus [18],Non-Toxic
same,Activity,Mus musculus [19],Non-Toxic
same,concentration at 4 h,[20],36 µM
same,Cmax,[21],38 µM
same,concentration at 4 h,[22],46 µM
same,concentration at 4 h,[23],8 µM
same,Activity,Mus musculus [24],Non-Toxic
same,Kd,[25],1.7 nM
same,Activity,Mus musculus [26],Non-Toxic
same,NOAEL,Mus musculus [27],> 200 mg/kg
same,Activity,Mus musculus [28],Non-Toxic
same,CLint scaled at 1 µM,[29],55.8 mL/min/kg
same,Activity,Mus musculus [30],Non-Toxic
same,inhibition,[31],Active
